HSF-1 act – HSF-1 activators, primary screen, NIH3T3-HGL cells, MG132 stress, luminescence, single point; activation, % at 9 µM; AID 504408, 2011; 300,000 compounds, 1.7% hits; NIH3T3-HGL HSF-1 luciferase reporter, 8 h; 100% = twice DMSO control signal;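 active = mean replicate activation of at least 50% with a set share of replicates each reaching 50%; inconclusive = only one of those two conditions met; inactive = mean below 50% and too few replicates reaching it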;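 note: 0% = median of the neutral control wells and 100% = twice that signal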
HSV replic up – enhancers of HSV replication in host cells, fold increase, host cell viability. HSV replication augmentation in cells. maximum fold increase. 220,000 compounds, 0.005% hits. AID 1956, 2009; in the data active = maximum fold increase above about 1.5; inconclusive = no clear call, values can overlap the other calls; tested in PC3 cells
Rad51 HR inh – human RAD51 strand exchange inhibitors, primary screen, biochemical, fluorescence; hRad51 DNA strand exchange, fluorescence dequenching; inhibition, % at 10 µM; 200,000 compounds, 0.085% hits; AID 1385, 2008;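 active = inhibition above 40% at the single screening dose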;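 note: 0% = DMSO control wells and 100% = blanks with heterologous ssDNA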
Target sequence (Q06609 whole entry, looked up): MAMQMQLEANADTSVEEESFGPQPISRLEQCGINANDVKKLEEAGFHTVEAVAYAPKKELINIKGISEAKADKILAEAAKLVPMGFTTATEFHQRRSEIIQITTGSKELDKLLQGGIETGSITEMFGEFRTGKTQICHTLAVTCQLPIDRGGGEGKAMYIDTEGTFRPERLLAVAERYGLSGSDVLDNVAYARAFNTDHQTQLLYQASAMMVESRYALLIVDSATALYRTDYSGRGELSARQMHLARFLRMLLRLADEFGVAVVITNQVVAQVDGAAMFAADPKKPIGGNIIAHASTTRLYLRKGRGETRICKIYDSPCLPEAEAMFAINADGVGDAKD
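Test system – preformed human Rad51 ssDNA filaments · Reagent – Donor/quencher-labelled 47-bp dsDNA substrate · Incubation – 37 °C 15-min filament assembly, 30-min compound preincubation, 15-min exchange · Signal – FRET fluorescence dequenching, excitation 485 nm, emission 520 nm · Read-out – percent inhibition from fluorescence, normalised to plate control and blank means · Benchmarks – plate control and blank wells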
MDM2 E3 inh – MDM2-luciferase reporter signal enhancers, primary screen, MDM2 E3 ligase inhibitor project, cell-based, luminescence, 1536-well | E3 ubiquitin-protein ligase Mdm2 (Homo sapiens), Q00987 | cell-based MDM2 ubiquitination luciferase reporter, 2 h; 0 = plate control, 100 = twice control, blank-subtracted | signal enhancement, % at 5 µM | 210,000 compounds, 0.11% hits | AID 1230, 2008;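 active = signal enhancement of 30% or more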;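 note: luminescence tracks abundance of the self-degrading MDM2-luciferase fusion protein; higher signal means inhibition of MDM2 E3 ligase activity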
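Test system: mammalian cells stably expressing self-ubiquitinating, self-degrading MDM2 E3–luciferase fusion; Amount: 2000 cells in each well; Medium: DMEM; Schedule: 4 h settle plus 2 h compound, 37 °C; Technique: SteadyLite luciferase luminescence after 15 min room-temperature reagent incubation; Benchmarks: plate control and blank wells.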
Hsp70 act – Hsp70 transcriptional activators, primary screen, cell-based, HeLa, Hsp70 promoter luciferase, luminescence, 10 µM; HeLa Hsp70 promoter luciferase reporter; scaled: vehicle 0, proteasome-inhibitor control 100%; activation, % at 10 µM; 200,000 compounds, 0.04% hits;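 active = activation above the mean across all tested compounds plus 3 SD, cutoff set per campaign, cut at about 5.5% in these data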;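 note: 100% = MG132 at 30 µM as the positive control and 0% = DMSO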
HSF1 inh – HSF1 inhibitors in luciferase reporter cells, primary screen, cell-based, NIH3T3, luminescence | NIH3T3-HGL HSE-luciferase, MG132-induced, luminescence 8 h; active compounds read low | activity change, negative = inhibition, % at 7.5 µM (by protocol) | 300,000 compounds, 0.77% hits | AID 2098, 2009;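 active = more than half of replicate wells show activity change below -50%, luminescence cut by over half; inconclusive = some wells, but at most half, below -50%; inactive = no replicate well below -50%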;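 note: luciferase reports HSF-1 transcriptional activity via heat shock element; 0% = median of DMSO wells and -100% = zero luminescence signal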
Active calls of the source: *; i = inactive; ? = inconclusive; / = not tested or not shown. The list is not random: actives were taken first. Their share in the collection is about 2.6%.

SMILES	HSF-1 act	HSV replic up	Rad51 HR inh	MDM2 E3 inh	Hsp70 act	HSF1 inh
Cn1c(/C=C/c2ccccc2)nc2ccccc2c1=O	-84.3	/	/	/	/	-79.8*
c1ccc(-c2nc3cnccn3c2Nc2ccc3c(c2)OCCO3)cc1	13.8	i	2.6	0.1	-0.3	2.4
Cc1ccc2c(c1)C(=NC1CCCCC1)c1cc3ccccc3nc1-2	60.1*	i	4.8	-1.8	-0.1	44.2
CCOC(=O)COc1ccc2nsnc2c1	-7.8	i	1.8	-9.9	-0.3	8.2
O=C(Cn1cc(S(=O)(=O)N2CCN(c3ccccc3F)CC2)c2ccccc2c1=O)NCCCN1CCCCCC1	18.0	i	4.6	-8.0	-0.2	2.5
COc1ccc(/C=N/Nc2cc(OC)ncn2)cc1	68.5*	i	10.8	-42.2	-0.2	33.3
CCCCNC(=O)Nc1nnc(C(C)(C)C)s1	55.9*	i	-11.9	4.3	/	27.1
OCC1CCCN(C(=S)Nc2ccc(Nc3ccccc3)cc2)C1 (configuration not stated)	74.2*	i	-3.6	-2.4	0.5	33.6
CCOC(=O)C(C)n1cnc2sc3c(c2c1=O)CCC3 (configuration not stated)	-2.5	i	4.0	-5.8	-0.1	4.8
CCC(Sc1ncnc2c1nnn2-c1ccc(F)cc1)C(=O)OC (configuration not stated)	102.8*	i	0.6	-21.8	0.3	113.4
O=C(OCC(=O)N1CCc2ccccc21)c1cncc(Br)c1	-20.1	i	-5.8	-11.4	-0.3	-0.7
O=S(=O)(Nc1nc2ccccc2nc1Nc1cccc(S(=O)(=O)N2CCCCC2)c1)c1ccccc1	100.9*	i	-6.2	-2.0	-0.3	70.2
CC1=NOC(=O)/C1=C\c1ccc(-c2ccccc2Br)o1	-15.4	i	17.5	-23.4	-0.2	-9.1
CN(C)/N=C/C=C1\CCC/C(=C/c2cccs2)C1=O	75.8*	i	-9.9	-12.5	/	41.1
C=CCNC(=S)Nc1sc2c(c1C(=O)OCC)CC(C)(CC)OC2 (configuration not stated)	-16.7	i	-5.5	-10.5	-0.5	-1.8
CCCC[C@@H]1CNC(=O)C(=O)N1CCc1cccc2ccccc12	-75.5	i	-0.7	/	/	-68.7*
CCN1CCN(S(=O)(=O)c2ccc(Cl)c(C(=O)N(C)CCOc3ccc(Cl)cc3)c2)CC1	3.7	/	/	/	/	4.6
c1ccc(N2CCN(C3CC4CCC3C4)CC2)cc1 (configuration not stated)	-4.6	/	/	/	/	2.2
CC(C)CNc1nnnc2c1sc1nc(N3CCOCC3)c3c(c12)CCCC3	15.0	i	16.5	-8.2	/	-6.2
CCOC(=O)C1(CC2CCCCO2)CCN(Cc2nc3ccccc3[nH]2)CC1 (configuration not stated)	-97.1	i	19.9	-6.2	-0.1	-97.2*
O=[N+]([O-])c1ccc(O)c(C=Nc2ccc3oc(Cc4ccc(Cl)cc4)nc3c2)c1	-77.7	i	5.7	-17.2	-0.3	-73.5*
Nc1nc2ccccc2n1/N=C/c1cccnc1	1.3	i	-2.5	-4.0	-0.3	-0.3
COc1cccc2cc(C(=O)c3ccc([N+](=O)[O-])cc3)oc12	?	i	14.4	-11.8	0.0	38.4
CC(C)(C)c1csc(NC(=O)Cc2cccs2)n1	3.9	i	5.4	-1.8	-0.1	11.8
Cc1ccc(-n2c(C)cc(C(=O)COc3c(CO)cc(F)cc3CO)c2C)cc1C	56.3*	i	27.2	11.8	-0.1	11.1
SMILES	HSF-1 act	HSV replic up	Rad51 HR inh	MDM2 E3 inh	Hsp70 act	HSF1 inh
O=C(O)/C=C/c1cccc2c1OCCO2	4.6	i	-7.9	-9.7	/	2.9
CCc1cccc(C)c1NC(=S)N(CCCN1CCOCC1)Cc1cccnc1	-0.7	i	2.3	-6.9	-0.4	-10.6
COc1ccc2nc(NC(=O)Nc3ccccc3)sc2c1	30.5	i	-3.8	/	-0.4	6.6
CNC(=O)c1nnsc1S(=O)(=O)c1ccc(Cl)cc1	158.1*	i	-3.3	-27.2	0.0	101.9
O=[N+]([O-])c1ccc(-c2nc3ccc([N+](=O)[O-])cc3[nH]2)cc1	55.0*	i	-3.5	-4.3	0.3	37.3
CC(C)N(C(=O)N1CCN(c2ccnc3cc(Cl)ccc23)CC1)C(C)C	0.5	/	/	/	/	-5.0
C[C@@H]1CC=C[C@H]2[C@H]1C(=O)N(Cc1ccccc1)[C@H]2c1cccc([N+](=O)[O-])c1	7.7	i	-3.6	2.9	/	-1.2
CCOC(=O)Nc1ccc(C(=O)Oc2ccccc2)c(O)c1	68.0*	i	-3.2	-7.6	0.2	42.1
CCOC(=O)C(NC(=O)NCc1ccccc1OC)(OCC)C(F)(F)F (configuration not stated)	15.7	i	-0.9	5.8	-0.3	-5.2
COC(=O)C1=C(C(=O)OC)[C@@H]2N(C)c3ccccc3[C@@]23C[C@@H](C(=O)OC)N(C(=O)CC(C)C)C3=N1	-80.1	i	0.5	20.7	/	-74.9*
NS(=O)(=O)c1cccc(NC(=O)Cn2cc(C(F)(F)F)cc(Cl)c2=O)c1	1.5	i	-3.5	-17.0	/	-4.9
Cc1ccc(Cn2ccc(NC(=O)c3nn(C)cc3[N+](=O)[O-])n2)cc1	75.8*	i	3.1	-0.4	-0.4	55.6
CCOc1ccc(NC(=O)CSc2nc(=O)n(Cc3cccnc3)c3c2CCC3)cc1	6.2	/	/	/	/	-1.3
Cc1ccc(/C=C/C(=O)Nc2nccs2)o1	62.3*	i	0.6	-8.2	0.2	33.1
Cn1cc(Br)c(C(=O)NC2CCCCCC2)n1	6.4	/	/	/	/	-4.5
CCOC(=O)/C(C#N)=C\c1cc(C)n(-c2ccccc2)c1C	-68.7	i	-6.6	-9.3	0.1	-62.8*
C=C(C)CSc1nc2sc3c(c2c(=O)n1-c1ccc(C)cc1)CCN(C)C3	1.9	/	/	/	/	-2.7
Cc1c(NC(=O)C2CC(c3c(F)cccc3Cl)=NO2)c(=O)n(-c2ccccc2)n1C (configuration not stated)	-8.4	i	2.4	-2.0	-0.3	-11.4
CSc1nc2c(c(=O)[nH]1)C(c1cccc(Br)c1)CC(=O)N2 (configuration not stated)	21.1	i	9.8	-10.4	-0.1	1.4
Cc1cc([N+](=O)[O-])ccc1NC(=O)c1cccc(NC(=O)C(C)C)c1	57.9*	i	17.4	-0.2	-0.1	20.9
COc1ccc(NS(=O)(=O)c2cccc(C(=O)NNC(=O)c3cc(S(N)(=O)=O)ccc3OC)c2)cc1	6.5	/	/	/	/	-1.3
Cc1ccc(-c2ccc(=O)[nH]n2)cc1	55.3*	/	/	-17.8	0.0	24.3
O=C(N/N=C/C(Br)=C/c1ccccc1)c1ccccc1F	250.5*	/	/	/	/	179.0

Assay outcomes from PubChem BioAssay.
